Laboratory results as given in ChEMBL document CHEMBL1142702, “Dynamic receptor-based pharmacophore model development and its application in designing novel HIV-1 integrase inhibitors” (J Med Chem, 2005).

Assays:
[1] = target: T1, Human immunodeficiency virus type 1 integrase (Human immunodeficiency virus 1, UniProt Q7ZJM1); assay: Concentration to inhibit 3' processing of wild type Human immunodeficiency virus-1 integrase
Outline: (§1)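 Recombinant wild-type IN, 200 nM final, preincubated with inhibitor at 30 °C for 30 min. 20 nM 5′-32P-labeled 21-mer duplex substrate then added for 1 h. Quenched with formamide loading dye. 19-mer or strand-transfer product fraction gave percent inhibition. IC50 from log concentration versus percent inhibition.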

[2] = target: T1, Human immunodeficiency virus type 1 integrase; assay: Concentration to inhibit strand transfer of wild type Human immunodeficiency virus-1 integrase; outline: as §1
[3] = target: T1, Human immunodeficiency virus type 1 integrase; assay: Concentration to inhibit strand transfer of wild type Human immuno deficiency virus-1 integrase; outline: as §1
[4] = target: T1, Human immunodeficiency virus type 1 integrase; assay: Concentration to inhibit 3' processing of wild type Human immuno deficiency virus-1 integrase; outline: as §1
[5] = target: T1, Human immunodeficiency virus type 1 integrase; assay: Concentration to inhibit 3' processing of soluble mutant (F185K, C280S) of wild type Human immunodeficiency virus-1 integrase
Outline: (§2)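 Integrase (200 nM final) is preincubated with inhibitor for 30 min at 30 °C in buffer with MOPS pH 7.2, HEPES pH 7.5, 7.5 mM MnCl2, 50 mM NaCl, BSA, DTT, 2-mercaptoethanol, glycerol, EDTA and 10% DMSO. Then 20 nM 5′-32P-labelled 21-mer duplex substrate is added for 1 h, and the reaction is quenched with formamide/EDTA dye. The fraction converted to 19-mer (3′-processing) or to strand-transfer products gives percent inhibition, and IC50 comes from log concentration versus percent inhibition.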

[6] = target: T1, Human immunodeficiency virus type 1 integrase; assay: Concentration to inhibit strand transfer of soluble mutant (F185K, C280S) of wild type Human immunodeficiency virus-1 integrase; outline: as §2

IC50 [1]	IC50 [2]	IC50 [3]	IC50 [4]	SMILES	IC50 [5]	IC50 [6]
> 1000 µM	150 µM			C/C(CC(=O)Nc1c(C)cc(C)cc1C)=N\NC(=O)c1ccc(O)cc1O		
		300 µM	355 µM	COc1ccc(NS(=O)(=O)c2cccc(C(=O)Nc3ccccc3C(=O)O)c2)cc1		
		100 µM	140 µM	O=C(O)c1cc(NS(=O)(=O)c2ccc(NCCCN3CCOCC3)c([N+](=O)[O-])c2)cc(C(=O)O)c1		
		> 100 µM	> 100 µM	CCOC(=O)c1cc(C(=O)OCC)c(SCC(=O)Nc2ccc(Br)cc2)nc1O		
		> 100 µM	> 100 µM	O=C(c1ccccc1)c1ccc(OCC(O)COc2ccc(C(=O)c3ccccc3)c(O)c2)cc1O		
		8 µM	37 µM	O=C(NCc1ccco1)c1cc(C(=O)NCc2ccco2)cc(C(=O)NCc2ccco2)c1		
		> 100 µM	> 100 µM	COc1ccc(C(=O)Nc2ccc(Cc3ccc(NC(=O)c4ccc(OC)cc4)c(O)c3)cc2O)cc1		
> 100 µM	66 µM			O=C(O)c1cc(NS(=O)(=O)c2ccc(NCc3ccccc3)c([N+](=O)[O-])c2)cc(C(=O)O)c1		
> 100 µM	> 100 µM			CCOc1ccc2[nH]c(SCC(=O)Nc3cc(C(=O)O)cc(C(=O)O)c3)nc2c1		
		> 100 µM	> 100 µM	COC(=O)c1cc(NS(=O)(=O)c2ccc(NCc3cccnc3)c(N)c2)cc(C(=O)OC)c1		
		43 µM	177 µM	O=C(N/N=C/c1ccc(O)cc1O)c1cc(C2CC2)[nH]n1		
63 µM	38 µM			O=C(Nc1ccc(Cc2ccc(NC(=O)c3cccs3)c(C(=O)O)c2)cc1C(=O)O)c1cccs1		
> 100 µM	81 µM			COC(=O)C1=C(O)/C(=C\c2ccc(CNC(=O)C(=O)Nc3ccc(C)cc3)o2)N=C1C		
> 100 µM	97 µM			COC(=O)c1sccc1NC(=O)c1ccc(C(=O)Nc2ccsc2C(=O)OC)cc1		
> 100 µM	> 100 µM			CCOC(=O)C(=O)NCc1ccc(/C=C2/N=C(C)C(C(=O)OCC)=C2O)o1		
		> 100 µM	> 100 µM	COc1ccc2[nH]c(SCC(=O)Nc3ccc(O)c(C(=O)O)c3)nc2c1		
> 100 µM	> 100 µM			CCN(CC)c1ccc(/C=N/Nc2nonc2N)c(O)c1		
		> 100 µM	> 100 µM	COc1cc(/C=N/NC(=O)c2cc(C3CC3)[nH]n2)ccc1O		

SMILES	IC50 [1]	IC50 [2]	IC50 [3]	IC50 [4]	IC50 [5]	IC50 [6]
Cc1ccc(NC(=O)C(=O)NCc2ccc(/C=N\NC(=O)C(=O)Nc3cc(Cl)ccc3C)o2)cc1C			> 100 µM	> 100 µM	510 µM	70 µM
CCc1cc(/C=N/CC/N=C/c2cc(CC)sc2S)c(S)s1			21 µM	> 100 µM	> 100 µM	6 µM
O=C(Nc1ccc(Cc2ccc(O)c(NC(=O)c3ccccc3F)c2)cc1O)c1ccccc1F	> 100 µM	> 100 µM			205 µM	33 µM
O=C(NCc1cccc(CNC(=O)C(=O)NCc2ccco2)c1)C(=O)NCc1ccco1			> 100 µM	> 100 µM	1000 µM	40 µM
O=C(Nc1ccc(Cc2ccc(NC(=O)c3cccc([N+](=O)[O-])c3)c(C(=O)O)c2)cc1C(=O)O)c1cccc([N+](=O)[O-])c1	15 µM	13 µM				
